Compounds with a hit are over-represented: about 0.74% of the library has one in this group of screens.
RGS4-Gao reg = human RGS4-Galphao interaction regulation | Multiplexed bead flow cytometry, RGS4-Galphao binding; actives lie on both sides | AID 1415 | hit rate 0.33% among 220,000 | binding response (% of control), % at 10 µM | P09471; in the data active means binding response below about 49% or above about 150%; inactive means in between;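 further: fluorescent Galphao activated with aluminum fluoride binding bead-coupled RGS4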
Target sequence (P09471 whole entry, looked up): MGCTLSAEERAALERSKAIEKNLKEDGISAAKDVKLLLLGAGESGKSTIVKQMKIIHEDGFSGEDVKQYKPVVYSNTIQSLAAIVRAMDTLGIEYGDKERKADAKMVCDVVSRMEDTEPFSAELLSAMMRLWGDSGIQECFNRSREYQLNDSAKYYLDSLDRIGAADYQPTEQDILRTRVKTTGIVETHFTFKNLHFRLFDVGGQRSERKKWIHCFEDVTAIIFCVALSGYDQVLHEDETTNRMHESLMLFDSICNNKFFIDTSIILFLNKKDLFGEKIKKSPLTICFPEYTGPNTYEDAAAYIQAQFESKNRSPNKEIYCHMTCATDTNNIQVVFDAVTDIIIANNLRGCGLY
Biofilm kill mix = mixture kills Candida albicans biofilm cells; C. albicans biofilm persisters + clotrimazole, fluorescence viability; primary screen in compound mixtures of four per well; inhibition, % at 7.6 µM; hit rate 0.02% among 120,000; AID 1242;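 active means inhibition above 30.3% in the primary screen of four-compound pools, then above 30% when the compound was retested; inconclusive means passed the primary limit but could not be retested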;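 further: compounds exposed to preformed 24 h biofilms for 48 h; 0% = untreated biofilm control and 100% = clotrimazole plus chlorhexidine kill blank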
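Incubation: 24 h biofilm formation, then 48 h compound exposure, 37 °C | Material: C. albicans biofilms | Buffer or medium: RPMI/MOPS medium, pH 7.0 | Measured by: 2-h Alamar Blue fluorescence, 535/590 nm excitation/emission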
RGS7-Gao reg = human RGS7-Galphao interaction regulation | hit rate 0.35% among 220,000 | Multiplexed bead flow cytometry, RGS7-Galphao binding; actives lie on both sides | AID 1439 | P09471 | binding response (% of control), % at 10 µM; in the data active means binding response below about 49% or above about 150%; inconclusive means no clear call, values can overlap the other calls; inactive means in between;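 further: fluorescent Galphao held in activated GDP-AlF4 state binding bead-coupled RGS7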
RGS8-Gao = modulates binding of RGS8 to human Galphao; P09471; multiplexed bead flow cytometry; actives lie on both sides; response (percent of control binding), % at 10 µM; hit rate 0.34% among 220,000; AID 1423; in the data active means response below about 60% or above about 140%; inactive means in between;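 further: Galphao activated as the GDP aluminium fluoride complex binding bead-coupled RGS8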
RGS16-Gao = regulators of human RGS16-Galphao interaction; O15492+P09471; bead-based flow cytometry RGS16-Galphao binding, fluorescence; actives lie on both sides; hit rate 0.38% among 220,000; binding response (% of control), % at 10 µM; AID 1441;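 further: Galphao activated by GDP with aluminum fluoride before binding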
RGS-Gao = regulators of human RGS4-Galphao interaction | shares compounds with RGS16-Gao | multiplexed bead flow cytometry, RGS–Galpha-o binding | hit rate 99% among 1,600 | RGS4–Galpha-o binding response, % at 10 µM;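 further: fluorescently labeled Galpha-o bound to GDP with aluminium fluoride binding biotinylated RGS beads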
Biotin-avidin = biotin-avidin bead binding disruption counter-screen; streptavidin beads, fluorescein-biotin binding, flow cytometry; shares compounds with RGS16-Gao; inhibition, % at 10 µM; AID 1783; 1,700 tested, under 10 active;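 active means inhibition above 50%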;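 further: median green fluorescence of gated singlet beads compared with DMSO control wells; 0% = DMSO wells and 100% = complete loss of bead fluorescence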
RGS8-Gao single = RGS8-Galphao interaction regulation, single point confirmation; shares compounds with RGS16-Gao; hit rate 3% among 1,700; bead-based flow cytometry RGS8-Galphao binding, fluorescence; actives lie on both sides; binding response (% of control), % at 10 µM; in the data active means binding response below about 72% or above about 130%; inactive means in between;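 further: Galphao activated as GDP AlF4 complex before binding bead RGS8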
RGS7-Gao single = RGS7-Galphao interaction regulation, single point confirmation | shares compounds with RGS16-Gao | bead-based flow cytometry RGS7-Galphao binding; actives lie on both sides | response (percent of control binding), % at 10 µM | hit rate 7.8% among 1,700 | AID 1837; in the data active means response below about 75% or above about 130%; inactive means in between;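 further: fluorescent Galphao activated with GDP and aluminum fluoride binding bead-coupled RGS7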
RGS16-Gao single = RGS16-Galphao interaction regulation, single point confirmation; shares compounds with RGS16-Gao; bead-based flow cytometry, RGS16-Galphao binding; actives lie on both sides; response (% of control binding), % at 10 µM; hit rate 4% among 1,700; AID 1838; in the data active means response below about 74% or above about 130%; inactive means in between;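 further: Galphao activated as the GDP aluminium fluoride complex binding bead-coupled RGS16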
RGS4-Gao confirm = confirmation of regulators of human RGS4-Galphao interaction. shares compounds with RGS16-Gao. RGS4-Galphao binding, multiplexed bead flow cytometry; actives lie on both sides. binding response (% of control), % at 10 µM. hit rate 4% among 1,700; in the data active means binding response below about 74% or above about 130%; inactive means in between
RGS19-Gao conf = confirmation of regulators of human RGS19-Galphao interaction | response (percent of control binding), % at 10 µM | AID 1841 | hit rate 5% among 1,700 | shares compounds with RGS16-Gao | bead-based flow cytometry RGS19-Galphao binding; actives lie on both sides; in the data active means response below about 50% or above about 160%; inactive means in between;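 further: 100% = no compound control and 0% = blank background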
Target sequence (P09471 whole entry, looked up): as above
Target sequence (P49795 whole entry, looked up): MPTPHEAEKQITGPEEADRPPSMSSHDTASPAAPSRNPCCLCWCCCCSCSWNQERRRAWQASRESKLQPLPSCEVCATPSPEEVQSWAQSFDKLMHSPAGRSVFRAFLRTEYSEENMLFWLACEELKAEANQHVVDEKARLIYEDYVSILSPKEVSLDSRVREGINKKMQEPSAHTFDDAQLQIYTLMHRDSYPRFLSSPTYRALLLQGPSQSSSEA
Numbers without * were called inactive; u = inconclusive; x = no result given; [ ] = remark or other dose. Unless noted, how the calls were made is not given here.

SMILES	RGS4-Gao reg	Biofilm kill mix	RGS7-Gao reg	RGS8-Gao	RGS16-Gao	Biotin-avidin	RGS8-Gao single	RGS7-Gao single	RGS16-Gao single	RGS4-Gao confirm	RGS19-Gao conf	others
N#CC12CNCC1CN=N2 (stereo not given)	125	5	u	115	127	x	x	x	x	x	x
O=C1/C(=C\c2ccc(Cl)c(Cl)c2)N2CCC1CC2	101	4	u	100	102	x	x	x	x	x	x
O=P(Nc1ccccc1)(Nc1ccccc1)Oc1ccccc1	80	12	81	62	10*	0	99	106	103	105	106	RGS-Gao=80*
O=C(NC12CC3CC(CC(C3)C1)C2)OC1CN2CCC1CC2 (stereo not given)	167*[activator]	18	u	101	128	1	100	102	99	100	100
O=C(O)CC1OCC=C2CN3CCC45C6=CC(=O)C(=O)C([N+](=O)[O-])=C6NC4C1C2CC35 (stereo not given)	46*	21	u	69	47	-1	99	97	97	101	98
Cc1ccc(C(=O)N[C@@H](C)CN2C3=NC[C@H](Cc4ccccc4)N3C[C@H]2Cc2ccc(O)cc2)cc1Br	73	19	u	91	77	x	x	x	x	x	x
CC(C(=O)O)N(C(=O)c1ccccc1)c1ccc(F)c(Cl)c1 (stereo not given)	94	14	99	97	95	x	x	x	x	x	x
COc1ccc(C2CC(c3c(O)n(CCc4ccccc4)c(=O)[nH]c3=O)=NN2)cc1OC (stereo not given)	93	32	u	97	90	x	x	x	x	x	x
CC1Oc2cc3c(-c4c(O)cc(O)c5c(O)c6c(cc45)OC(C)C(C)C6=O)c(O)cc(O)c3c(O)c2C(=O)C1C (stereo not given)	14*	11	u	36*	15*	x	x	x	x	x	x
Clc1cc(Cl)cc(NC2=NCCS2)c1	-29*	0	u	17*	-17*	0	103	106	102	106	98
O=c1[nH]c(=S)n(Cc2ccco2)c(O)c1C=NCc1cccs1	x	x	x	x	x	-1	87	53*	74*	66*	47*
O=C(/C=C/c1c[nH]c2ccccc12)c1c(O)n(CCc2ccccc2)c(=O)[nH]c1=O	104	15	u	102	104	x	x	x	x	x	x
C/C(=N\N1CCCCCC1)c1c(O)n(-c2ccccc2C)c(=O)[nH]c1=O	105	27	u	107	108	x	x	x	x	x	x
COc1ccc(NP(=O)(Nc2ccc(OC)cc2)Oc2ccccc2)cc1	100	23	104	98	106	x	x	x	x	x	x
O=C(c1ccc(N2CC3CC(C2)c2cccc(=O)n2C3)c([N+](=O)[O-])c1)N1CCCC1 (stereo not given)	99	16	96	101	103	x	x	x	x	x	x
Cc1cccc(N2C(=O)NC(=O)/C(=C\c3cccn3-c3ccc(Cl)cc3)C2=O)c1	129	x	233*[activator]	89	95	x	x	x	x	x	x	RGS-Gao=129*
Nc1c([N+](=O)[O-])cc(F)c(N2CCNCC2)c1Br	44*	8	39*	52*	40	0	104	101	104	99	89
COc1ccc(C(c2c(O)c3ccccc3oc2=O)c2c(C)n(C)n(-c3ccccc3)c2=O)cc1 (stereo not given)	96	8	94	100	92	x	x	x	x	x	x
Cc1ccc(C(=O)N[C@@H](C)CN2C3=NC[C@@H](Cc4ccccc4)N3C[C@H]2Cc2ccc(O)cc2)cc1Br	17*	15	5.7*	18*	9.1*	2	103	103	99	103	96
CC(C)N1C(=O)CC2(CC[N+](C)(CCOC(=O)C(O)(c3ccccc3)c3ccccc3)CC2)C1=O (stereo not given)	32*	x	27*	32*	25*	3	104	102	101	102	85
Cc1c(C(c2ccc(F)cc2)c2c(O)c3ccccc3oc2=O)c(=O)n(-c2ccccc2)n1C (stereo not given)	67	10	38*	46*	84	0	108	110	113	106	112	RGS-Gao=67*
c1ccc(CCn2nnnc2CN2CCC(n3nnc4ccccc43)CC2)cc1	131	x	128	161*[activator]	434	-1	105	105	105	103	106	RGS-Gao=131*
O=c1[nH]c(=O)n(Cc2ccco2)c(O)c1C=NCc1cccs1	96	x	95	97	95	x	x	x	x	x	x
CCOP(=O)(OCC)C(O)c1ccc(OC)cc1 (stereo not given)	x	10	x	x	x	1	96	87	93	91	69
NC1=Nc2ccccc2Oc2ccccc21	103	x	105	109	131	x	x	x	x	x	x
CCOC(=O)N1CCC(NC(=O)CCc2nc(C3=CCN(C)CC3)no2)CC1	125	x	190*[activator]	101	109	x	x	x	x	x	x	RGS-Gao=125*
COc1ccc(C(O)P(=O)(OC(C)C)OC(C)C)cc1 (stereo not given)	107	16	u	99	103	x	x	x	x	x	x
CCc1ccc(-c2nn(Cc3ccccc3)cc2C=O)cc1	104	11	103	108	118	x	x	x	x	x	x

Compound activity as filed in PubChem.
